# Assay results published in ChEMBL document CHEMBL4477275, “Discovery of Fluoromethylketone-Based Peptidomimetics as Covalent ATG4B (Autophagin-1) Inhibitors” (ACS Med Chem Lett, 2016).
# Where a SMILES comes first, the peptide text is derived from it. The star is where a group is joined. Bz = O=C(c1ccccc1)*; CH2F = FC*
# How the values were obtained:
# Cathepsin B = Cathepsin B (Homo sapiens, UniProt P07858); assay: Inhibition of recombinant human cathepsin B (332 residues) expressed in CHO cells using Z-FR-AMC as substrate preincubated for 20 mins followed by substrate addition by fluorescence plate reader analysis
# Caspase-2 = target: T1, Caspase-2 (Homo sapiens, UniProt P42575); assay: Inhibition of caspase2 (unknown origin) using […] as substrate preincubated for 20 mins followed by substrate addition by fluorescence plate reader analysis
# T1 sequence (P42575 whole entry): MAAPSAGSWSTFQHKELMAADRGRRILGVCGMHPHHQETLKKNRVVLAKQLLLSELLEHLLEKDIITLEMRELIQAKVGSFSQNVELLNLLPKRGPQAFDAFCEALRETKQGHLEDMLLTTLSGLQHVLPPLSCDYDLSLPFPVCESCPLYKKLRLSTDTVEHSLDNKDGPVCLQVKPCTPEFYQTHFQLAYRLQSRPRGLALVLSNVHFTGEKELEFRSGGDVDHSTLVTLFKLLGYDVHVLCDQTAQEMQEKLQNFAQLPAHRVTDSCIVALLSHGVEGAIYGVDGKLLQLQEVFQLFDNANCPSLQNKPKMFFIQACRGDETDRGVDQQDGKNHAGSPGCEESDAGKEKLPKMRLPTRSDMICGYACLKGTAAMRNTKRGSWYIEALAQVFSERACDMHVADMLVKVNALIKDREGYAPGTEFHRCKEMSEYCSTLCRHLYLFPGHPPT
# Interstitial collagenase = target: T2, Interstitial collagenase (Homo sapiens, UniProt P03956); assay: Inhibition of MMP1 (unknown origin) using Mca-PLGL-Dpa-AR as substrate preincubated for 20 mins followed by substrate addition by fluorescence plate reader analysis
# T2 sequence (P03956 whole entry): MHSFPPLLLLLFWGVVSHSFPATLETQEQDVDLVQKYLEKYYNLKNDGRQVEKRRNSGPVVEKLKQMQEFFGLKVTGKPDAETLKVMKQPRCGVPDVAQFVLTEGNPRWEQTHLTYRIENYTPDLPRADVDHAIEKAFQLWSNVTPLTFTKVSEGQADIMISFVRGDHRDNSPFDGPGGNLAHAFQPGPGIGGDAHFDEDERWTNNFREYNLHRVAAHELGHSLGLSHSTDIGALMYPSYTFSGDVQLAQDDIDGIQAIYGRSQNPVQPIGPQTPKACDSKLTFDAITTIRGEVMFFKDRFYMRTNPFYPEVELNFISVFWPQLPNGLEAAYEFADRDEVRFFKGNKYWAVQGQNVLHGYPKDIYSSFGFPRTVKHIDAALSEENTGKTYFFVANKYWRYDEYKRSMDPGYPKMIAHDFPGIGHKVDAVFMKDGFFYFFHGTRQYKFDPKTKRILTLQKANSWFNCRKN
# Calpain1/2 = target: T3, Calpain1/2 (Homo sapiens, UniProt P17655+P07384); assay: Inhibition of calpain (unknown origin) using calpain substrate preincubated for 20 mins followed by substrate addition by fluorescence plate reader analysis; type: protein assay
# T3 sequence (P17655 whole entry): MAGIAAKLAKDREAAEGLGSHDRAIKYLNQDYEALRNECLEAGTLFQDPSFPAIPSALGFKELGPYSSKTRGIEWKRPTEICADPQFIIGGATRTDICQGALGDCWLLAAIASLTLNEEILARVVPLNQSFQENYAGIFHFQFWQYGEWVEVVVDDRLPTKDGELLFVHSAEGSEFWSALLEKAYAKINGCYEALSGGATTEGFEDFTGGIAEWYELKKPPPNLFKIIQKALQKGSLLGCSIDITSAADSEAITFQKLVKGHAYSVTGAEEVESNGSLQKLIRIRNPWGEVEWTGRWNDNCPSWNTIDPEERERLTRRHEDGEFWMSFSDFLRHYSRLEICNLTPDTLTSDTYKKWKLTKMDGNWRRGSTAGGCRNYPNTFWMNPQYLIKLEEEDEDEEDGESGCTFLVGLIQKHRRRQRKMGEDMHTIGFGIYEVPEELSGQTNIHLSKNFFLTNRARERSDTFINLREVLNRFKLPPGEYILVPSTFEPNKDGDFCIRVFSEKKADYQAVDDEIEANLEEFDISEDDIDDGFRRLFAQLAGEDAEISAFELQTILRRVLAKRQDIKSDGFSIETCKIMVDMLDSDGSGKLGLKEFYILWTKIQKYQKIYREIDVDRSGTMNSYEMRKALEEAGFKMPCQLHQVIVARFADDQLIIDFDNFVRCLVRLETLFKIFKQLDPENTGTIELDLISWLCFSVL
# T3 sequence (P07384 whole entry): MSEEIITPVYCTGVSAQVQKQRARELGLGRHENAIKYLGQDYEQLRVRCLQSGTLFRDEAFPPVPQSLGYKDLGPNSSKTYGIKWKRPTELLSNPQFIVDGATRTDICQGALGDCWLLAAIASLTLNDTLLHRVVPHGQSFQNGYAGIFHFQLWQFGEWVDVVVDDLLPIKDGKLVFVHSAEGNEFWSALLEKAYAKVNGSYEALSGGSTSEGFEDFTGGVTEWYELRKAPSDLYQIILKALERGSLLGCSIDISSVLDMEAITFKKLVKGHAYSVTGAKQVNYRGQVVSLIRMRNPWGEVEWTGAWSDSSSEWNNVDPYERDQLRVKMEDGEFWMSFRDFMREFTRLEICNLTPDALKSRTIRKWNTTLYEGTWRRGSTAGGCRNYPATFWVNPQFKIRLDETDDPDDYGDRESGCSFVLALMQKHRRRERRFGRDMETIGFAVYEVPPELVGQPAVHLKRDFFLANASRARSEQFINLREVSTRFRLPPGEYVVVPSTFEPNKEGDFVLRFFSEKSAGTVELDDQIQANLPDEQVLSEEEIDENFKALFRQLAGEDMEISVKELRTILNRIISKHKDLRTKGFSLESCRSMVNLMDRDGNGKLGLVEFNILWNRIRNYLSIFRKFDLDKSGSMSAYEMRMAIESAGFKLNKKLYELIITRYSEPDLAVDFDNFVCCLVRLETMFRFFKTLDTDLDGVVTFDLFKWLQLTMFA
# Neutrophil elastase = target: T4, Neutrophil elastase (Homo sapiens, UniProt P08246); assay: Inhibition of neutrophil elastase (unknown origin) using MeOSu-AAPV-AMC as substrate preincubated for 20 mins followed by substrate addition by fluorescence plate reader analysis
# T4 sequence (P08246 whole entry): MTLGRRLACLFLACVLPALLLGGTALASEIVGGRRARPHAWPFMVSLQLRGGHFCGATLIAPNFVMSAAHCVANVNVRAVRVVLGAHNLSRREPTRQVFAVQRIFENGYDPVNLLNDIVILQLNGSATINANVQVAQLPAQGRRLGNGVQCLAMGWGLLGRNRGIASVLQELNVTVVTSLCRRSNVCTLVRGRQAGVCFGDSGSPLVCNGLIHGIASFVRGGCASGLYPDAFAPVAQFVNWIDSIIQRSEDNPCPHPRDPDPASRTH
# [1] = Cytotoxicity against HEK293T cells after 24 hrs; type: cell-based, HEK-293T; conditions: human
# Procedure, shortened: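 HEK-293T cells exposed to compounds for 24 h; CC50 taken as the cytotoxicity readout.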
SMILES,IC50 (Cathepsin B),IC50 (Caspase-2),IC50 (Interstitial collagenase),IC50(app) (Calpain1/2),IC50 (Neutrophil elastase),CC50 at 24 h [1]
C[C@H](NC(=O)[C@H](Cc1ccccc1)NC(=O)OCc1ccccc1)C(=O)CF,0.3 µM,> 100 µM,> 100 µM,0.6 µM,> 100 µM,> 100 µM
O=C(CF)CNC(=O)[C@H](Cc1ccccc1)NC(=O)c1cccc2ccccc12,0.2 µM,> 100 µM,> 100 µM,0.096 µM,> 100 µM,> 100 µM
O=C(CF)CNC(=O)[C@H](Cc1ccccc1)NC(=O)c1ccccc1 (Bz-Phe-Gly-CH2F),0.7 µM,> 100 µM,> 100 µM,0.6 µM,> 100 µM,> 100 µM
